Results published in ChEMBL document CHEMBL4261538, “Synthesis and molecular docking studies of xanthone attached amino acids as potential antimicrobial and anti-inflammatory agents” (Medchemcomm, 2017).
Calls of active or inactive are those of the source. No cut-off for these calls is given here.

Columns and labels:
Staphylococcus aureus [1] = test: Antibacterial activity against Staphylococcus aureus at 25 ug/ml incubated for 24 hrs by agar well diffusion method; type: functional; details: read-out: DIZ
Summary of the method: (§1)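 Bacteria grown in nutrient broth at 37 °C for 24 h, then subcultured at room temperature. Compounds dissolved in DMSO at 5 mg mL⁻¹ and 5–20 µL added to 6 mm wells, giving 25, 50, 75, 100 µg per well. Gentamicin was the positive control and DMSO the negative control. Plates held at 37 °C for 24 h, then inhibition zone diameter (mm) measured. Values are means of three determinations.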

Staphylococcus aureus [2] = test: Antibacterial activity against Staphylococcus aureus at 50 ug/ml incubated for 24 hrs by agar well diffusion method; type: functional; details: read-out: DIZ; summary of the method: as §1
Staphylococcus aureus [3] = test: Antibacterial activity against Staphylococcus aureus at 75 ug/ml incubated for 24 hrs by agar well diffusion method; type: functional; details: read-out: DIZ; summary of the method: as §1
Staphylococcus aureus [4] = test: Antibacterial activity against Staphylococcus aureus at 100 ug/ml incubated for 24 hrs by agar well diffusion method; type: functional; details: read-out: DIZ; summary of the method: as §1
Bacillus subtilis [5] = test: Antibacterial activity against Bacillus subtilis at 25 ug/ml incubated for 24 hrs by agar well diffusion method; type: functional; details: read-out: DIZ; summary of the method: as §1
Bacillus subtilis [6] = test: Antibacterial activity against Bacillus subtilis at 50 ug/ml incubated for 24 hrs by agar well diffusion method; type: functional; details: read-out: DIZ; summary of the method: as §1
Bacillus subtilis [7] = test: Antibacterial activity against Bacillus subtilis at 75 ug/ml incubated for 24 hrs by agar well diffusion method; type: functional; details: read-out: DIZ; summary of the method: as §1
Bacillus subtilis [8] = test: Antibacterial activity against Bacillus subtilis at 100 ug/ml incubated for 24 hrs by agar well diffusion method; type: functional; details: read-out: DIZ; summary of the method: as §1
Escherichia coli [9] = test: Antibacterial activity against Escherichia coli at 25 ug/ml incubated for 24 hrs by agar well diffusion method; type: functional; details: read-out: DIZ; summary of the method: as §1
Escherichia coli [10] = test: Antibacterial activity against Escherichia coli at 50 ug/ml incubated for 24 hrs by agar well diffusion method; type: functional; details: read-out: DIZ; summary of the method: as §1
Escherichia coli [11] = test: Antibacterial activity against Escherichia coli at 75 ug/ml incubated for 24 hrs by agar well diffusion method; type: functional; details: read-out: DIZ; summary of the method: as §1
Escherichia coli [12] = test: Antibacterial activity against Escherichia coli at 100 ug/ml incubated for 24 hrs by agar well diffusion method; type: functional; details: read-out: DIZ; summary of the method: as §1
Klebsiella pneumoniae [13] = test: Antibacterial activity against Klebsiella pneumoniae at 25 ug/ml incubated for 24 hrs by agar well diffusion method; type: functional; details: read-out: DIZ; summary of the method: as §1
Klebsiella pneumoniae [14] = test: Antibacterial activity against Klebsiella pneumoniae at 50 ug/ml incubated for 24 hrs by agar well diffusion method; type: functional; details: read-out: DIZ; summary of the method: as §1
Klebsiella pneumoniae [15] = test: Antibacterial activity against Klebsiella pneumoniae at 75 ug/ml incubated for 24 hrs by agar well diffusion method; type: functional; details: read-out: DIZ; summary of the method: as §1
Klebsiella pneumoniae [16] = test: Antibacterial activity against Klebsiella pneumoniae at 100 ug/ml incubated for 24 hrs by agar well diffusion method; type: functional; details: read-out: DIZ; summary of the method: as §1
Aspergillus niger [17] = test: Antifungal activity against Aspergillus niger at 25 ug/ml incubated for 48 hrs by agar well diffusion method; type: functional; details: read-out: DIZ
Summary of the method: (§2)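 Compounds dissolved in DMSO at 5 mg mL⁻¹ and 5–20 µL added to 6 mm wells, giving 25, 50, 75, 100 µg per well. Bavistin was the positive control and DMSO the negative control. Plates incubated at 28 °C for 48 h, then inhibition zone diameter (mm) measured. Values are means of three determinations.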

Aspergillus niger [18] = test: Antifungal activity against Aspergillus niger at 50 ug/ml incubated for 48 hrs by agar well diffusion method; type: functional; details: read-out: DIZ; summary of the method: as §2
Aspergillus niger [19] = test: Antifungal activity against Aspergillus niger at 75 ug/ml incubated for 48 hrs by agar well diffusion method; type: functional; details: read-out: DIZ; summary of the method: as §2
Aspergillus niger [20] = test: Antifungal activity against Aspergillus niger at 100 ug/ml incubated for 48 hrs by agar well diffusion method; type: functional; details: read-out: DIZ; summary of the method: as §2
Candida albicans [21] = test: Antifungal activity against Candida albicans at 25 ug/ml incubated for 48 hrs by agar well diffusion method; type: functional; details: read-out: DIZ; summary of the method: as §2
Candida albicans [22] = test: Antifungal activity against Candida albicans at 50 ug/ml incubated for 48 hrs by agar well diffusion method; type: functional; details: read-out: DIZ; summary of the method: as §2
Candida albicans [23] = test: Antifungal activity against Candida albicans at 75 ug/ml incubated for 48 hrs by agar well diffusion method; type: functional; details: read-out: DIZ; summary of the method: as §2
Candida albicans [24] = test: Antifungal activity against Candida albicans at 100 ug/ml incubated for 48 hrs by agar well diffusion method; type: functional; details: read-out: DIZ; summary of the method: as §2
Fusarium oxysporum [25] = test: Antifungal activity against Fusarium oxysporum at 25 ug/ml incubated for 48 hrs by agar well diffusion method; type: functional; details: read-out: DIZ; summary of the method: as §2
Fusarium oxysporum [26] = test: Antifungal activity against Fusarium oxysporum at 50 ug/ml incubated for 48 hrs by agar well diffusion method; type: functional; details: read-out: DIZ; summary of the method: as §2
Fusarium oxysporum [27] = test: Antifungal activity against Fusarium oxysporum at 75 ug/ml incubated for 48 hrs by agar well diffusion method; type: functional; details: read-out: DIZ; summary of the method: as §2
Fusarium oxysporum [28] = test: Antifungal activity against Fusarium oxysporum at 100 ug/ml incubated for 48 hrs by agar well diffusion method; type: functional; details: read-out: DIZ; summary of the method: as §2
Staphylococcus aureus [29] = test: Antibacterial activity against Staphylococcus aureus incubated for 24 hrs by microdilution method; type: functional
Bacillus subtilis [30] = test: Antibacterial activity against Bacillus subtilis incubated for 24 hrs by microdilution method; type: functional
Escherichia coli [31] = test: Antibacterial activity against Escherichia coli incubated for 24 hrs by microdilution method; type: functional
Klebsiella pneumoniae [32] = test: Antibacterial activity against Klebsiella pneumoniae incubated for 24 hrs by microdilution method; type: functional
Aspergillus niger [33] = test: Antifungal activity against Aspergillus niger incubated for 48 to 72 hrs by microdilution method; type: functional
Summary of the method: (§3)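 Sabouraud agar plates inoculated with fungal suspension at 10⁵ CFU mL⁻¹ plus serially diluted compounds and bavistin reference, both in DMSO. Incubated at 25 °C for 48–72 h. MIC is the lowest concentration completely inhibiting growth. Values are means of three determinations.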

Candida albicans [34] = test: Antifungal activity against Candida albicans incubated for 48 to 72 hrs by microdilution method; type: functional; summary of the method: as §3
Fusarium oxysporum [35] = test: Antifungal activity against Fusarium oxysporum incubated for 48 to 72 hrs by microdilution method; type: functional; summary of the method: as §3
Staphylococcus aureus [36] = test: Induction of cell membrane damage in Staphylococcus aureus assessed as cell content leakage at MIC by spectrophotometric method; type: functional, organism-based; details: TDE = time-dependent effect
Summary of the method: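 Log-phase S. aureus inoculated into 0.1% sterile peptone water, with an untreated control, and held at 37 °C for 0, 30, 60 and 120 min. 1 mL of broth centrifuged and supernatant OD read at 260 nm to measure released DNA. Run in triplicate, repeated three times.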

Erythrocyte = test: Anti-inflammatory activity in human RBC assessed as inhibition of hypotonic solution-induced hemolysis after 10 mins by spectrophotometric method; type: functional, cell-based
Summary of the method: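 Human blood (heparinized) washed with 0.9% saline, packed cells made into a 40% v/v stock in isotonic phosphate buffer (154 mM NaCl, 10 mM sodium phosphate, pH 7.4). Stock RBC mixed with hypotonic buffer (50 mM NaCl, 10 mM phosphate, pH 7.4) plus sample at 20–100 µg mL⁻¹.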

Staphylococcus aureus [37] = test: Induction of cell membrane damage in Staphylococcus aureus assessed as cell content leakage at MIC after 2 hrs by SEM analysis; type: functional, organism-based

| Structure (SMILES) | zone of inhibition at 25 µg/mL (Staphylococcus aureus [1]) | zone of inhibition at 50 µg/mL (Staphylococcus aureus [2]) | zone of inhibition at 75 µg/mL (Staphylococcus aureus [3]) | zone of inhibition at 100 µg/mL (Staphylococcus aureus [4]) | zone of inhibition at 25 µg/mL (Bacillus subtilis [5]) | zone of inhibition at 50 µg/mL (Bacillus subtilis [6]) | zone of inhibition at 75 µg/mL (Bacillus subtilis [7]) | zone of inhibition at 100 µg/mL (Bacillus subtilis [8]) | zone of inhibition at 25 µg/mL (Escherichia coli [9]) | zone of inhibition at 50 µg/mL (Escherichia coli [10]) | zone of inhibition at 75 µg/mL (Escherichia coli [11]) | zone of inhibition at 100 µg/mL (Escherichia coli [12]) | zone of inhibition at 25 µg/mL (Klebsiella pneumoniae [13]) | zone of inhibition at 50 µg/mL (Klebsiella pneumoniae [14]) | zone of inhibition at 75 µg/mL (Klebsiella pneumoniae [15]) | zone of inhibition at 100 µg/mL (Klebsiella pneumoniae [16]) | zone of inhibition at 25 µg/mL (Aspergillus niger [17]) | zone of inhibition at 50 µg/mL (Aspergillus niger [18]) | zone of inhibition at 75 µg/mL (Aspergillus niger [19]) | zone of inhibition at 100 µg/mL (Aspergillus niger [20]) | other results |
| --- | --- | --- | --- | --- | --- | --- | --- | --- | --- | --- | --- | --- | --- | --- | --- | --- | --- | --- | --- | --- | --- |
| Cl.N[C@@H](Cc1c[nH]c2ccccc12)C(=O)Oc1ccc2c(=O)c3ccccc3oc2c1 | 24 mm | 31 mm | 37 mm | 42 mm | 26 mm | 32 mm | 36 mm | 43 mm | 26 mm | 31 mm | 38 mm | 43 mm | 23 mm | 30 mm | 37 mm | 44 mm | 28 mm | 31 mm | 40 mm | 46 mm | zone of inhibition at 25 µg/mL (Candida albicans [21]): 26 mm; zone of inhibition at 50 µg/mL (Candida albicans [22]): 33 mm; zone of inhibition at 75 µg/mL (Candida albicans [23]): 39 mm; zone of inhibition at 100 µg/mL (Candida albicans [24]): 44 mm; zone of inhibition at 25 µg/mL (Fusarium oxysporum [25]): 25 mm; zone of inhibition at 50 µg/mL (Fusarium oxysporum [26]): 32 mm; zone of inhibition at 75 µg/mL (Fusarium oxysporum [27]): 37 mm; zone of inhibition at 100 µg/mL (Fusarium oxysporum [28]): 42 mm; MIC (Staphylococcus aureus [29]): 16 µg/mL; MIC (Bacillus subtilis [30]): 16 µg/mL; MIC (Escherichia coli [31]): 15 µg/mL; MIC (Klebsiella pneumoniae [32]): 22 µg/mL; MIC (Aspergillus niger [33]): 21 µg/mL; MIC (Candida albicans [34]): 20 µg/mL; MIC (Fusarium oxysporum [35]): 20 µg/mL; Activity (Staphylococcus aureus [36]): Tde; IC50 (Erythrocyte): 26 µg/mL |
| Cl.N[C@@H](Cc1ccc(O)cc1)C(=O)Oc1ccc2c(=O)c3ccccc3oc2c1 | 23 mm | 27 mm | 35 mm | 39 mm | 23 mm | 26 mm | 38 mm | 40 mm | 21 mm | 26 mm | 34 mm | 39 mm | 21 mm | 26 mm | 31 mm | 37 mm | 24 mm | 31 mm | 38 mm | 40 mm | zone of inhibition at 25 µg/mL (Candida albicans [21]): 23 mm; zone of inhibition at 50 µg/mL (Candida albicans [22]): 30 mm; zone of inhibition at 75 µg/mL (Candida albicans [23]): 36 mm; zone of inhibition at 100 µg/mL (Candida albicans [24]): 39 mm; zone of inhibition at 25 µg/mL (Fusarium oxysporum [25]): 21 mm; zone of inhibition at 50 µg/mL (Fusarium oxysporum [26]): 28 mm; zone of inhibition at 75 µg/mL (Fusarium oxysporum [27]): 35 mm; zone of inhibition at 100 µg/mL (Fusarium oxysporum [28]): 41 mm; MIC (Staphylococcus aureus [29]): 18 µg/mL; MIC (Bacillus subtilis [30]): 19 µg/mL; MIC (Escherichia coli [31]): 20 µg/mL; MIC (Klebsiella pneumoniae [32]): 17 µg/mL; MIC (Aspergillus niger [33]): 21 µg/mL; MIC (Candida albicans [34]): 23 µg/mL; MIC (Fusarium oxysporum [35]): 23 µg/mL; Activity (Staphylococcus aureus [37]): Active; IC50 (Erythrocyte): 32 µg/mL |
